{
  "source": "ChEMBL document CHEMBL4330172",
  "about": "“Astratides: Insulin-Modulating, Insecticidal, and Antifungal Cysteine-Rich Peptides from Astragalus membranaceus” (J Nat Prod, 2019)",
  "key": {"[1]": {"system": "Sf9", "experiment": "(§1) Cytotoxicity against Spodoptera frugiperda Sf9 cells assessed as mortality after 24 hrs by MTT assay", "format": "functional", "summary_of_the_method": "(§2)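 Sf9 cells seeded at 1 × 10^5 cells/mL for 24 h, then exposed 24 h to peptide at 0.01–200 μM (10 levels). 0.1% DMSO served as negative control, 10% Triton X-100 as positive control. Viability by MTT (0.5 mg/mL, 4 h at 26 °C), DMSO solubilisation, absorbance 550 nm. LD50 taken from the dose–mortality curve.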"}, "[2]": {"experiment": "as §1", "format": "functional", "conditions": "Sf9, 24 h, read-out: LD50 (the source's name)", "summary_of_the_method": "as §2"}, "[3]": {"system": "Beta-TC6", "experiment": "Decrease in insulin secretion in mouse BetaTC6 cells assessed as insulin level at 1 to 100 uM after 24 hrs by ELISA (reference value: 1225.2 uIU/ml)", "format": "functional", "summary_of_the_method": "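Beta-TC-6 cells grown in high-glucose DMEM with 15% FBS. Seeded at 5000 cells/mL for 24 h, then treated 24 h with peptide at 0.01, 0.1, 1, 10 or 100 μM. Controls were 10 μM GW9508 (positive) and 0.1% DMSO (negative). Secreted insulin measured by mouse insulin ELISA.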"}, "[4]": {"system": "pepsin", "experiment": "Stability in pH 2 HCl assessed as pepsin (unknown origin)-mediated compound hydrolysis by measuring parent compound remaining at 200 uM up to 6 hrs by RP-HPLC analysis", "format": "ADME", "conditions": "human, pepsin in pH 2 HCl, read-out: Stability", "summary_of_the_method": "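Peptide at 200 μM incubated at 37 °C for 6 h with 4 mg/mL pepsin in HCl (pH 2), or with 20 U/mL aminopeptidase I in 20 mM tricine/0.05% BSA (pH 8.0). Sampled at 0, 2, 4 and 6 h, quenched with NaOH or HCl. Remaining peptide measured by RP-HPLC, in triplicate.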"}, "[5]": {"system": "Sf9", "experiment": "Cytotoxicity against Spodoptera frugiperda Sf9 cells assessed as induction of membrane integrity loss at 10 uM after 24 hrs using Alex488-labeled test compound by PKH26/Hoechst staining based confocal microscopic analysis"}, "[6]": {"experiment": "Stability in human serum after 36 hrs by RP-HPLC analysis", "format": "ADME, cell-free", "conditions": "read-out: Stability", "summary_of_the_method": "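Peptide (0.2 mg) incubated with 25% human male AB serum in phenol red-free DMEM at 37 °C. Aliquots taken at 0, 12, 24 and 48 h, quenched with 95% EtOH, held 15 min at 4 °C and centrifuged. Intact peptide quantified by RP-HPLC, in triplicate.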"}, "[7]": {"experiment": "Stability in pH 2 HCl at 200 uM for 2 hrs by RP-HPLC analysis", "format": "physicochemical", "conditions": "read-out: Stability", "summary_of_the_method": "(§3)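 Peptide at 200 μM held in a 100 °C water bath or in HCl (pH 2) for 2 h. Sampled at 0, 30, 60, 90 and 120 min, quenched on ice (heat) or with NaOH (acid). Remaining peptide measured by RP-HPLC, in triplicate.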"}, "[8]": {"system": "Beta-TC6", "experiment": "Decrease in insulin secretion in mouse BetaTC6 cells up to 1 uM after 24 hrs by ELISA", "format": "functional, cell-based", "summary_of_the_method": "(§4)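 Beta-TC-6 cells grown in high-glucose DMEM with 15% FBS at 37 °C, 5% CO2. Seeded 24 h, then treated 24 h with peptide (0.01, 0.1, 1, 10, 100 μM). Positive control 10 μM GW9508, negative control 0.1% DMSO. Secreted insulin measured by mouse insulin ELISA, reported in μIU/mL.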"}, "[9]": {"molecular_target": "aminopeptidase (Homo sapiens, UniProt O43895+P15144+P28838+P50579+P53582+P55786+Q07075+Q6P179+Q6Q4G3+Q6UB28+Q8N6M6+Q8NDH3+Q9H4A4+Q9HAU8+Q9NQH7+Q9NQW7+Q9NZ08+Q9UIQ6+Q9ULA0)", "experiment": "Stability in pH 8.0 20 mM tricine with 0.05% BSA assessed as aminopeptidase (unknown origin)-mediated compound hydrolysis by measuring parent compound remaining at 200 uM up to 6 hrs by RP-HPLC analysis", "conditions": "aminopeptidase in pH 8.0 20 mM tricine with 0.05% BSA"}, "[10]": {"system": "Beta-TC6", "experiment": "Decrease in insulin secretion in mouse BetaTC6 cells at 1 to 100 uM after 24 hrs by ELISA", "format": "functional, cell-based", "summary_of_the_method": "as §4"}, "[11]": {"system": "CHO-K1", "experiment": "Cytotoxicity against CHOK1 cells up to 200 uM after 24 hrs by MTT assay", "format": "cell-based, Cricetulus griseus", "conditions": "chinese hamster, cho-k1, 24 h", "summary_of_the_method": "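CHO-K1 cells grown at 37 °C, 5% CO2 in DMEM with 10% FBS, exposed 24 h to peptide at 0.01–200 μM. Negative control 0.1% DMSO, positive control 10% Triton X-100. Viability read by MTT (0.5 mg/mL, 4 h), then DMSO solubilisation 1 h, absorbance at 550 nm.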"}, "[12]": {"experiment": "Stability in water at 200 uM at 100 degC for 2 hrs by RP-HPLC analysis", "format": "physicochemical", "conditions": "read-out: Stability", "summary_of_the_method": "as §3"}, "[13]": {"system": "Sf9", "experiment": "Cytotoxicity against Spodoptera frugiperda Sf9 cells assessed as induction of membrane integrity loss at 5 uM after 15 hrs by PKH26-labeling based phase contrast microscopic analysis", "format": "functional, cell-based", "summary_of_the_method": "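Sf9 cells grown at 26 °C in Sf-900 III SFM with 2% FBS. Incubated with 5 μM peptide at 26 °C for 15 h. Live-cell bright-field imaging at 0, 1, 4, 8 and 15 h to follow cell shape and membrane integrity.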"}},
  "note": "Active and inactive are the calls of the source. No cut-off for these calls is given here. Where a SMILES comes first, the peptide text is derived from it.",
  "data": [
    {"smiles": "CC[C@H](C)[C@H](NC(=O)[C@H](CS)NC(=O)[C@H](Cc1ccccc1)NC(=O)CNC(=O)[C@@H](NC(=O)[C@@H](NC(=O)[C@H](CC(C)C)NC(=O)CNC(=O)[C@@H](NC(=O)[C@@H]1CCCN1C(=O)[C@@H](NC(=O)[C@H](CS)NC(=O)[C@H](CCCNC(=N)N)NC(=O)[C@H](CS)NC(=O)[C@H](CC(=O)O)NC(=O)[C@H](CCCNC(=N)N)NC(=O)[C@H](CO)NC(=O)CNC(=O)[C@H](CS)NC(=O)[C@@H]1CCCN1C(=O)[C@@H]1CCCN1C(=O)[C@@H](NC(=O)[C@H](CCC(=O)O)NC(=O)[C@H](Cc1ccccc1)NC(=O)[C@@H]1CCCN1C(=O)[C@H](CO)NC(=O)[C@H](CS)NC(=O)[C@H](C)NC(=O)CNC(=O)[C@H](CO)NC(=O)[C@H](CS)NC(=O)[C@H](CC(=O)O)NC(=O)[C@@H](N)C(C)C)C(C)C)[C@@H](C)CC)[C@@H](C)CC)C(C)C)C(C)C)C(=O)N[C@@H](Cc1ccc(O)cc1)C(=O)N1CCC[C@H]1C(=O)N[C@H](C(=O)NCC(=O)O)[C@@H](C)O", "note": "(H-VDCSGACSPFEVPPCGSRDCRCIPIGLVVGFCIYPTG-OH)", "values": [
      {"measurement": "Activity", "setting": "[1]", "result": "Dose-dependent effect"},
      {"measurement": "LC50", "setting": "[2]", "result": 5.9, "unit": "µM"},
      {"measurement": "Activity", "setting": "[3]", "result": 811.14, "unit": "uIU/ml"},
      {"measurement": "remaining at 6 h, 200 µM", "setting": "[4]", "result": "> 88", "unit": "%"},
      {"measurement": "Activity", "setting": "[5]", "result": "Active"},
      {"measurement": "remaining at 36 h", "setting": "[6]", "result": "> 90", "unit": "%"},
      {"measurement": "remaining at 2 h, 200 µM", "setting": "[7]", "result": 92, "unit": "%"},
      {"measurement": "Activity", "setting": "[8]", "result": "inactive"},
      {"measurement": "remaining at 6 h, 200 µM", "setting": "[9]", "result": "> 88", "unit": "%"},
      {"measurement": "Activity", "setting": "[10]", "result": "Dose-dependent effect"},
      {"measurement": "Activity", "setting": "[11]", "result": "Non-Toxic"},
      {"measurement": "remaining at 2 h, 200 µM", "setting": "[12]", "result": 82, "unit": "%"},
      {"measurement": "Activity", "setting": "[13]", "result": "Active"}
    ]}
  ]
}
